Where only a bound is given, the exact number is not on record here.

System in one data set: not listed separately
Put plainly: Drug level in Sprague-Dawley rat liver at 4 mg/kg, po after 4 hrs. The settings on record: read-out: Drug uptake. Set-up: dose 4 mg/kg, route oral. It counts as ADME, organism-based. In outline: (§1)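 Oral dosing in male Sprague-Dawley rats, PEG400 vehicle; plasma exposure as AUC 0–4 h; liver tissue concentration taken at the 4 h time point. Doses of 3–4 mg/kg were normalized to 5 mg/kg by linear adjustment.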
`C=C[C@@H]1C[C@]1(NC(=O)[C@@H]1C[C@@H]2CN1C(=O)[C@H](C1CCCCC1)N(C)[C@H](C)CCCCCCc1cccc3c1CN(C3)C(=O)O2)C(=O)NS(=O)(=O)C1CC1`: the concentration at 4 h turned out to be 560 nM.
On the same count and under the same terms, with `C=C[C@@H]1C[C@]1(NC(=O)[C@@H]1C[C@@H]2CN1C(=O)[C@H](C1CCCC1)N[C@H](C)CCCCCCc1cccc3c1CN(C3)C(=O)O2)C(=O)NS(=O)(=O)C1CC1` the figure was less than 100 nM.

System in a further data set: not listed separately
The data set can be described thus: Drug level in Sprague-Dawley rat liver at 5 mg/kg, po after 4 hrs. It counts as ADME, organism-based. The settings on record: read-out: Drug uptake. Set-up: dose 5 mg/kg, route oral. In outline: as §1
Take `C=C[C@@H]1C[C@]1(NC(=O)[C@@H]1C[C@@H]2CN1C(=O)[C@H](C1CCCCC1)N(C)[C@H](C)CCCCCCc1cccc3c1CN(C3)C(=O)O2)C(=O)NS(=O)(=O)C1CC1`: the concentration at 4 h turned out to be 560 nM.
Still for that read-out and setting: the same measure for `C=C[C@@H]1C[C@]1(NC(=O)[C@@H]1C[C@@H]2CN1C(=O)[C@H](C1CCCC1)N[C@H](C)CCCC/C=C/c1cccc3c1CN(C3)C(=O)O2)C(=O)NS(=O)(=O)C1CC1`: 260 nM.

Another data set deals with Hepatitis C virus. The data set can be described thus: Antiviral activity against HCV 1b infected in human HuH7 cells by replicon assay in presence of 50% normal human plasma. The format is functional, organism-based, Hepacivirus hominis. The settings on record: genotype 1b, Huh-7, Plasma. The procedure, abridged:
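Genotype 1b subgenomic replicon in HUH-7 cells run under high-serum conditions (50% normal human serum). Read-out is cellular HCV RNA; EC50 reported.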
For orientation: Replicon systems follow genome replication, usually without infectious particles.
As usually defined, the EC50 is the concentration at which the effect is half-maximal. `C=C[C@@H]1C[C@]1(NC(=O)[C@@H]1C[C@@H]2CN1C(=O)C(C(C)C)NC(C(F)(F)F)CCCCCCc1cccc3c1CN(C3)C(=O)O2)C(=O)NS(=O)(=O)C1CC1` (single isomer, unassigned): the concentration for a half-maximal effect (EC50) is 320 nM.
Still for that read-out and setting: the same measure for `C=C[C@@H]1C[C@]1(NC(=O)[C@@H]1C[C@@H]2CN1C(=O)C(C(C)C)NCC(F)(F)CCCCCc1cccc3c1CN(C3)C(=O)O2)C(=O)NS(=O)(=O)C1CC1` (single isomer, unassigned): 100 nM.

System in another data set: not listed separately
Put plainly: AUC (0 to 4 hrs) in Sprague-Dawley rat at 5 mg/kg, po. It counts as ADME, organism-based. On the set-up: time < 4 hr, dose 5 mg/kg, route oral. The settings on record: plasma. In outline:
as §1
A word on the AUC(0-t): it is the area under the concentration-time curve up to a stated or last time point. High values mean high exposure, low ones low exposure. Molecule `C=C[C@@H]1C[C@]1(NC(=O)[C@@H]1C[C@@H]2CN1C(=O)[C@H](C1CCCCC1)N(C)[C@H](C)CCCCCCc1cccc3c1CN(C3)C(=O)O2)C(=O)NS(=O)(=O)C1CC1` showed an area under the curve AUC(0-t) at 4 h of less than 0.1 µM·h.
`C=C[C@@H]1C[C@]1(NC(=O)[C@@H]1C[C@@H]2CN1C(=O)[C@H](C1CCCC1)N[C@H](C)CCCC/C=C/c1cccc3c1CN(C3)C(=O)O2)C(=O)NS(=O)(=O)C1CC1` registered an AUC(0-t) at 4 h of less than 0.1 µM·h.
Consider `C=C[C@@H]1C[C@]1(NC(=O)[C@@H]1C[C@@H]2CN1C(=O)[C@H](C1CCCCC1)N[C@H](C)CCCCCCc1cccc3c1CN(C3)C(=O)O2)C(=O)NS(=O)(=O)C1CC1`, for which the AUC(0-t) at 4 h was less than 0.1 µM·h.

In the next data set the test system is Hepatitis C virus. Put plainly: Inhibition of HCV 1b NS3 protease by time-resolved fluorescence assay. On the set-up: species or system Hepatitis C virus subtype 1b.
Conditions: not given
In outline:
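Recombinant genotype 1b NS3 protease measured by time-resolved fluorescence assay; Ki determined.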
As usually defined, the Ki is a measure of affinity in units of concentration, obtained from inhibition or displacement. The molecule `C=C[C@@H]1C[C@]1(NC(=O)[C@@H]1C[C@@H]2CN1C(=O)[C@H](C1CCCCC1)N(C)[C@H](C)CCCCCCc1cccc3c1CN(C3)C(=O)O2)C(=O)NS(=O)(=O)C1CC1` registered an inhibition constant (Ki) of 0.35 nM.
Molecule `C=C[C@@H]1C[C@]1(NC(=O)[C@@H]1C[C@@H]2CN1C(=O)[C@H](C1CCCC1)N[C@H](C)CCCC/C=C/c1cccc3c1CN(C3)C(=O)O2)C(=O)NS(=O)(=O)C1CC1` registered a Ki of 0.29 nM.
The molecule `C=C[C@@H]1C[C@]1(NC(=O)[C@@H]1C[C@@H]2CN1C(=O)[C@H](C1CCCC1)N[C@H](C)CCCCCCc1cccc3c1CN(C3)C(=O)O2)C(=O)NS(=O)(=O)C1CC1` returned a Ki of 0.1 nM.
Still for that read-out and setting: the same measure for `C=C[C@@H]1C[C@]1(NC(=O)[C@@H]1C[C@@H]2CN1C(=O)[C@H](C(C)C)N[C@@H](C(F)(F)F)CCCCCCc1cccc3c1CN(C3)C(=O)O2)C(=O)NS(=O)(=O)C1CC1`: 5.7 nM.
Still for that read-out and setting: with `C=C[C@@H]1C[C@]1(NC(=O)[C@@H]1C[C@@H]2CN1C(=O)[C@H](C1CCCCC1)N[C@H](C)CCCCCCc1cccc3c1CN(C3)C(=O)O2)C(=O)NS(=O)(=O)C1CC1` the figure was 0.06 nM; with `C=C[C@@H]1C[C@]1(NC(=O)[C@@H]1C[C@@H]2CN1C(=O)[C@H](C(C)C)NC(=O)OCCC/C=C/c1cccc3c1CN(C3)C(=O)O2)C(=O)NS(=O)(=O)C1CC1`, 0.04 nM.
On to `C=C[C@@H]1C[C@]1(NC(=O)[C@@H]1C[C@@H]2CN1C(=O)C(C(C)C)NC(C(F)(F)F)CCCCCCc1cccc3c1CN(C3)C(=O)O2)C(=O)NS(=O)(=O)C1CC1` (single isomer, unassigned), for which the Ki was 1.1 nM.
On the same count and under the same terms, the same measure for `C=C[C@@H]1C[C@]1(NC(=O)[C@@H]1C[C@@H]2CN1C(=O)C(C(C)C)NCC(F)(F)CCCCCc1cccc3c1CN(C3)C(=O)O2)C(=O)NS(=O)(=O)C1CC1` (single isomer, unassigned): 0.35 nM.

Another data set is filed under the species Homo sapiens. The data set can be described thus: Fraction unbound in human plasma.
Conditions: not given
A word on the fraction unbound: it is free concentration divided by total concentration. Turning to `C=C[C@@H]1C[C@]1(NC(=O)[C@@H]1C[C@@H]2CN1C(=O)C(C(C)C)NC(C(F)(F)F)CCCCCCc1cccc3c1CN(C3)C(=O)O2)C(=O)NS(=O)(=O)C1CC1` (single isomer, unassigned), the fraction unbound amounted to 0.019.

In the next data set the test system is Hepatitis C virus. The data set can be described thus: Antiviral activity against HCV 1b infected in human HuH7 cells by replicon assay in presence of 10% fetal bovine serum. The format is functional, organism-based, Hepacivirus hominis. The settings on record: genotype 1b, Huh-7. The procedure, abridged: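 Subgenomic genotype 1b HCV RNA replicon in HUH-7 cells, modified Bartenschlager procedure, run with 10% fetal bovine serum. Read-out is cellular HCV RNA, confirmed in a separate assay using an anti-NS3 monoclonal antibody; EC50 derived.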
In the case of `C=C[C@@H]1C[C@]1(NC(=O)[C@@H]1C[C@@H]2CN1C(=O)[C@H](C1CCCCC1)N(C)[C@H](C)CCCCCCc1cccc3c1CN(C3)C(=O)O2)C(=O)NS(=O)(=O)C1CC1`, the EC50 was 3 nM.
As for `C=C[C@@H]1C[C@]1(NC(=O)[C@@H]1C[C@@H]2CN1C(=O)[C@H](C1CCCC1)N[C@H](C)CCCC/C=C/c1cccc3c1CN(C3)C(=O)O2)C(=O)NS(=O)(=O)C1CC1`, the EC50 turned out to be 0.5 nM.
Still for that read-out and setting: with `C=C[C@@H]1C[C@]1(NC(=O)[C@@H]1C[C@@H]2CN1C(=O)[C@H](C1CCCC1)N[C@H](C)CCCCCCc1cccc3c1CN(C3)C(=O)O2)C(=O)NS(=O)(=O)C1CC1` the figure was 0.7 nM; with `C=C[C@@H]1C[C@]1(NC(=O)[C@@H]1C[C@@H]2CN1C(=O)[C@H](C(C)C)N[C@@H](C(F)(F)F)CCCCCCc1cccc3c1CN(C3)C(=O)O2)C(=O)NS(=O)(=O)C1CC1`, 470 nM.
Still for that read-out and setting: the same measure for `C=C[C@@H]1C[C@]1(NC(=O)[C@@H]1C[C@@H]2CN1C(=O)[C@H](C1CCCCC1)N[C@H](C)CCCCCCc1cccc3c1CN(C3)C(=O)O2)C(=O)NS(=O)(=O)C1CC1`: 2 nM; for `C=C[C@@H]1C[C@]1(NC(=O)[C@@H]1C[C@@H]2CN1C(=O)[C@H](C(C)C)NC(=O)OCCC/C=C/c1cccc3c1CN(C3)C(=O)O2)C(=O)NS(=O)(=O)C1CC1`: 12 nM.
Take `C=C[C@@H]1C[C@]1(NC(=O)[C@@H]1C[C@@H]2CN1C(=O)C(C(C)C)NC(C(F)(F)F)CCCCCCc1cccc3c1CN(C3)C(=O)O2)C(=O)NS(=O)(=O)C1CC1` (single isomer, unassigned): the EC50 is 18 nM.
On the same count and under the same terms, the same measure for `C=C[C@@H]1C[C@]1(NC(=O)[C@@H]1C[C@@H]2CN1C(=O)C(C(C)C)NCC(F)(F)CCCCCc1cccc3c1CN(C3)C(=O)O2)C(=O)NS(=O)(=O)C1CC1` (single isomer, unassigned): 14 nM.

System in the next data set: not listed separately
The data set can be described thus: AUC (0 to 4 hrs) in Sprague-Dawley rat at 4 mg/kg, po. The format is ADME, organism-based. On the set-up: time < 4 hr, dose 4 mg/kg, route oral. The settings on record: plasma. The procedure, abridged:
as §1
`C=C[C@@H]1C[C@]1(NC(=O)[C@@H]1C[C@@H]2CN1C(=O)[C@H](C1CCCCC1)N(C)[C@H](C)CCCCCCc1cccc3c1CN(C3)C(=O)O2)C(=O)NS(=O)(=O)C1CC1` displayed an AUC(0-t) at 4 h of less than 0.1 µM·h.
The same measure, in the same setting: the same measure for `C=C[C@@H]1C[C@]1(NC(=O)[C@@H]1C[C@@H]2CN1C(=O)[C@H](C1CCCC1)N[C@H](C)CCCCCCc1cccc3c1CN(C3)C(=O)O2)C(=O)NS(=O)(=O)C1CC1`: less than 0.1 µM·h.

(Values after ChEMBL document CHEMBL1158491, “Inhibitors of the hepatitis C virus NS3 protease with basic amine functionality at the P3-amino acid N-terminus: discovery and optimization of a new series of P2-P4 macrocycles” (J Med Chem, 2009).)
